Molecules are shown by their SMILES. pIC50: −log10 of the molar value. Activity calls are given as the source filed them. The rule behind the calls is not given here.

The nature of data set [1]: Selectivity index, ratio of IC50 for hTERT-RPE1 cells to IC50 for human HCT-116 cells. Conditions: hTERT-RPE1 cells versus HCT-116 cells, read-out: Ratio IC50. The format is toxicity. The procedure, abridged: (§1)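 Ratio of the hTERT-RPE-1 MTT IC50 to the IC50 in HCT116 or MCF-7. Each IC50 comes from a 48 h MTT assay (0.078–80 µM, sigmoidal fit), three experiments in triplicate.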

The subject of data set [2] is HCT-116. The data set can be described thus: Induction of morphological changes in human HCT-116 cells assessed as neuronal sprouting at 0.5 uM incubated for 48 hrs by scanning electron microscopic analysis. The format is functional, cell-based. In short, it runs like this: (§2)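 HCT116 on coverslips, treated 48 h at 0.5 µM. Coverslips rinsed in PBS pH 7.4, fixed in 4% glutaraldehyde for 30 min at 4 °C, then imaged by scanning electron microscopy at 5000X and 20000X.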

For data set [3], the system named is HCT-116. The experiment in a line: Induction of morphological changes in human HCT-116 cells assessed as appearance of long and thin filopodia at 0.5 uM incubated for 48 hrs by scanning electron microscopic analysis. Type of data set: functional, cell-based. In short, it runs like this: as §2
Data set [4] deals with HCT-116. The experiment in a line: Induction of autophagy in human HCT-116 cells assessed as effect on Beclin-1 protein expression at 0.5 uM incubated for 48 hrs by Western blot analysis. The format is functional, cell-based. Background: Immunoblotting shows a protein as a band on a membrane.
The test system of data set [5] is HCT-116. The data set can be described thus: Induction of cell death in human HCT-116 cells assessed as increase in orange fluorescence at 0.5 uM incubated for 48 hrs by acridine orange and ethidium bromide staining based fluorescence microscopic analysis. Type of data set: functional. The procedure, abridged: (§3)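 HCT116 on coverslips (5×10^4 cells/well), 24 h attachment, then exposed 48 h to 0.5 µM. PBS-washed and stained a few minutes with a 1:1 mix of acridine orange (100 µg/mL) and ethidium bromide (100 µg/mL). Viewed at once by fluorescence microscopy at 640X, scoring green vs orange nuclei and punctate cytoplasmic staining.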

Data set [6] concerns MCF7. The data set can be described thus: Induction of morphological changes in human MCF7 cells assessed as appearance of filamentous protrusions at 1 uM incubated for 48 hrs by inverted phase-contrast microscopic analysis. Type of data set: functional, cell-based.
The subject of data set [7] is MCF7. The data set can be described thus: Induction of morphological changes in human MCF7 cells assessed as appearance of flattened cells at 1 uM incubated for 48 hrs by inverted phase-contrast microscopic analysis. The format is functional, cell-based.
In data set [8] the test system is HCT-116. The experiment in a line: Induction of cell death in human HCT-116 cells assessed as chromatin condensation at 0.5 uM incubated for 48 hrs by acridine orange and ethidium bromide staining based fluorescence microscopic analysis. The format is functional. In short, it runs like this:
as §3

The test system of data set [9] is HCT-116. The data set can be described thus: Induction of intracellular ROS generation in human HCT-116 cells at IC50 measured after 48 hrs by DCFH-DA staining based fluorescence microscopic analysis. The format is functional, cell-based. The procedure, abridged:
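HCT116 on coverslips at 5×10^4 cells/well, treated 48 h at the IC50 concentration. Loaded with 10 µM DCFH-DA for 30 min at 37 °C, then imaged by fluorescence microscopy at 640X.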

Data set [10] has as its system HCT-116. The experiment in a line: Cytotoxicity against human HCT-116 cells assessed as inhibition of cell proliferation incubated for 48 hrs by MTT assay. The format is functional, cell-based. Conditions: HCT-116, 48 h. The procedure, abridged: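 Cells kept in DMEM with 10% heat-inactivated FBS, penicillin/streptomycin, 37 °C, 5% CO2. Plated at 5×10^3 cells/well and left 24 h, then exposed 48 h to 80, 20, 5, 1.25, 0.31 and 0.078 µM (diluted from 5 mM DMSO stocks). MTT added for 2 h at 37 °C, formazan dissolved in DMSO, A570 read. Blank subtracted, viability taken relative to untreated cells. IC50 from a sigmoidal fit of % inhibition vs log concentration. Three experiments, each in triplicate.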

In data set [11] the test system is HCT-116. The data set can be described thus: Induction of morphological changes in human HCT-116 cells assessed as leakage and perforation of cell membranes at 0.5 uM incubated for 48 hrs by scanning electron microscopic analysis. The format is functional, cell-based. The procedure, abridged: as §2
The subject of data set [12] is HCT-116. The experiment in a line: Induction of morphological changes in human HCT-116 cells assessed as appearance of flattened cells at 0.5 uM incubated for 48 hrs by scanning electron microscopic analysis. Type of data set: functional, cell-based. The procedure, abridged: as §2
Data set [13] deals with HCT-116. The experiment in a line: Induction of morphological changes in human HCT-116 cells assessed as appearance of elongated fusiform-shaped cells at 0.5 uM incubated for 48 hrs by scanning electron microscopic analysis. Type of data set: functional, cell-based. In short, it runs like this: as §2
In data set [14] the test system is HCT-116. The experiment in a line: Induction of morphological changes in human HCT-116 cells assessed as increase in number of prominent vacuoles at 0.5 uM incubated for 48 hrs by inverted phase-contrast microscopic analysis. The format is functional, cell-based.
The nature of data set [15]: Selectivity index, ratio of IC50 for hTERT-RPE1 cells to IC50 for human MCF7 cells. Type of data set: toxicity. The conditions noted are these: hTERT-RPE1 cells versus MCF7 cells, read-out: Ratio IC50. The procedure, abridged: as §1
Data set [16] has as its system HCT-116. The data set can be described thus: Induction of morphological changes in human HCT-116 cells assessed as appearance of filamentous protrusions at 0.5 uM incubated for 48 hrs by inverted phase-contrast microscopic analysis. The format is functional, cell-based.
The subject of data set [17] is HCT-116. The data set can be described thus: Induction of morphological changes in human HCT-116 cells assessed as tunneling nanotubes formation at 0.5 uM incubated for 48 hrs by scanning electron microscopic analysis. Type of data set: functional, cell-based. In short, it runs like this:
as §2

The subject of data set [18] is HCT-116. The experiment in a line: Induction of autophagy in human HCT-116 cells assessed as downregulation of LC3B-I expression at 0.5 uM incubated for 48 hrs by Western blot analysis. The format is functional, cell-based.
Data set [19] concerns HCT-116. The data set can be described thus: Induction of autophagy in human HCT-116 cells assessed as upregulation of LC3-II expression at 0.5 uM incubated for 48 hrs by Western blot analysis. The format is functional, cell-based.
The subject of data set [20] is HCT-116. The experiment in a line: Induction of autophagy in human HCT-116 cells assessed as upregulation of Beclin-1 protein expression at 0.5 uM incubated for 48 hrs by Western blot analysis. Type of data set: functional, cell-based.
Data set [21] has as its system HCT-116. The data set can be described thus: Induction of autophagy in human HCT-116 cells assessed as upregulation of Atg-7 protein expression at 0.5 uM incubated for 48 hrs by Western blot analysis. Type of data set: functional, cell-based.

As for `O=C(c1cc(Br)ccc1O)c1[nH]c(Br)c(Cl)c1Br`, the selectivity ratio in data set [1] and in data set [15] was roughly 100 each time. The result with HCT-116 [2], in the data set with HCT-116 [3], with HCT-116 [4], in the data set on HCT-116 [5], in the data set with MCF7 [6] and in the data set on MCF7 [7] was Active. Also, the result in the data set with HCT-116 [9], with HCT-116 [11], in the data set on HCT-116 [12], with HCT-116 [13], with HCT-116 [14] and in the data set on HCT-116 [16] was Active. Moreover, the result with HCT-116 [17] was Active. The outcome with HCT-116 [8] was inactive. Moreover, the pIC50 with HCT-116 [10] is 6.31.

As to `O=C(c1cc(Br)ccc1O)c1[nH]c(Cl)c(Br)c1Br`, the result with HCT-116 [18], with HCT-116 [2], with HCT-116 [3], in the data set with HCT-116 [4], in the data set on HCT-116 [5] and in the data set on MCF7 [6] was Active. For the same compound, the result in the data set on MCF7 [7], in the data set on HCT-116 [9], with HCT-116 [11], in the data set on HCT-116 [12], with HCT-116 [19] and with HCT-116 [13] was Active. The outcome in the data set with HCT-116 [14], with HCT-116 [16] and with HCT-116 [17] was Active. Also, the selectivity ratio in data set [1] and in [15] was roughly 100 throughout. In addition, in the data set on HCT-116 [8], the outcome was inactive. The pIC50 with HCT-116 [10] is 6.39.

In the case of `O=C(c1cc(Br)cc(Br)c1O)c1[nH]c(Br)c(Br)c1Br`, the result in the data set on HCT-116 [20], with HCT-116 [2], in the data set on HCT-116 [3], in the data set with HCT-116 [5], in the data set on MCF7 [6] and in the data set with MCF7 [7] was Active. The result in the data set on HCT-116 [21], in the data set on HCT-116 [9], in the data set with HCT-116 [11], in the data set on HCT-116 [12], in the data set with HCT-116 [13] and with HCT-116 [14] was Active. Also, the result with HCT-116 [16] and in the data set with HCT-116 [17] was Active. Also, the result in the data set on HCT-116 [8] was inactive. Moreover, in the data set with HCT-116 [10], the pIC50 was 5.89.

Turning to `O=C(c1cc(Br)ccc1O)c1[nH]c(Br)c(Br)c1Br`, the selectivity ratio in [1] and in data set [15] was roughly 100 each time. Moreover, the outcome with HCT-116 [2], with HCT-116 [3], in the data set on HCT-116 [4], with HCT-116 [5], with MCF7 [6] and with MCF7 [7] was Active. Further, the outcome in the data set on HCT-116 [9], in the data set on HCT-116 [11], with HCT-116 [12], with HCT-116 [13], with HCT-116 [14] and with HCT-116 [16] was Active. Further, the outcome in the data set on HCT-116 [17] was Active. Moreover, the outcome in the data set with HCT-116 [8] was inactive. The pIC50 with HCT-116 [10] is 6.46.

Regarding `O=C(c1cc(Br)ccc1O)c1[nH]c(Cl)c(Cl)c1Br`, the result in the data set with HCT-116 [18], with HCT-116 [2], in the data set on HCT-116 [3], in the data set on HCT-116 [4], in the data set with HCT-116 [5] and in the data set with MCF7 [6] was Active. Moreover, the result in the data set with MCF7 [7], with HCT-116 [9], in the data set on HCT-116 [11], in the data set with HCT-116 [12], in the data set with HCT-116 [19] and in the data set with HCT-116 [13] was Active. The result in the data set on HCT-116 [14], in the data set with HCT-116 [16] and with HCT-116 [17] was Active. The selectivity ratio in data set [1] and in data set [15] was roughly 100 in each case. Also, the outcome with HCT-116 [8] was inactive. For the same compound, the pIC50 in the data set on HCT-116 [10] is 6.06.

In general, pIC50 refers to the IC50 on a negative log10 scale, so that one unit is a factor of ten.

For the origin of these results see ChEMBL document CHEMBL5360579, “Exploring the anticancer activity and the mechanism of action of pyrrolomycins F obtained by microwave-assisted total synthesis” (Eur J Med Chem, 2023).
